# Results gathered from unrelated publications.
# Lines come from different studies, so protocols differ.
# SLC22A2: Solute carrier family 22 member 2 (SLC22A2, Homo sapiens, UniProt O15244)
SMILES,tested on,assay,system,setting,quantity,value
COC(=O)c1csc(C(=O)c2c[nH]c3ccccc23)n1,"Aryl hydrocarbon receptor (AHR, Homo sapiens, UniProt P35869)","reporter gene, agonist, luciferase",,,EC50,4.6 nM
CON=C(N)c1ccc(-c2ccc(-c3ccc(C(N)=NOC)cc3)o2)cc1,"Cytochrome P450 1B1 (CYP1B1, Homo sapiens, UniProt Q16678)","enzyme activity, substrate",,,Km,300 nM
COc1ccc(S(=O)(=O)ON=C2C=C(C)C(=O)C(C)=C2)cc1,MDA-MB-468,cell growth or viability,,,CC50,2570 nM
CC(C)n1cc(C#N)c2cc(-n3cc(C(=O)O)cn3)ccc21,,,"human, plasma","oral, 400 mg, single dose, fasted, healthy volunteers",half-life,786 min
CC[C@H](C)[C@H](NC(=O)[C@H](CCC(=O)O)NC(=O)[C@H](CO)NC(=O)[C@@H](NC(=O)[C@@H](N)CO)C(C)C)C(=O)N[C@@H](CCC(N)=O)C(=O)N[C@@H](CC(C)C)C(=O)N[C@@H](CCSC)C(=O)N[C@@H](Cc1cnc[nH]1)C(=O)N[C@@H](CC(N)=O)C(=O)N[C@@H](CC(C)C)C(=O)NCC(=O)N[C@@H](CCCCN)C(=O)N[C@@H](Cc1cnc[nH]1)C(=O)N[C@@H](CC(C)C)C(=O)N[C@@H](CC(N)=O)C(=O)N[C@@H](CO)C(=O)N[C@@H](CCSC)C(=O)N[C@@H](CCC(=O)O)C(=O)N[C@@H](CCCN=C(N)N)C(=O)N[C@H](C(=O)N[C@@H](CCC(=O)O)C(=O)N[C@@H](Cc1c[nH]c2ccccc12)C(=O)N[C@@H](CC(C)C)C(=O)N[C@@H](CCCN=C(N)N)C(=O)N[C@@H](CCCCN)C(=O)N[C@@H](CCCCN)C(=O)N[C@@H](CC(C)C)C(=O)N[C@@H](CCC(N)=O)C(=O)N[C@@H](CC(=O)O)C(=O)N[C@H](C(=O)N[C@@H](Cc1cnc[nH]1)C(=O)N[C@@H](CC(N)=O)C(=O)N[C@@H](Cc1ccccc1)C(=O)O)C(C)C)C(C)C,,"chemical stability, HPLC",aqueous buffer,"0.5 mg/mL, 2 min, pH 6.5",compound remaining,100%
O=C(O)CSc1nnc(Br)n1-c1ccc(C2CC2)c2ccccc12,SLC22A2,"transporter uptake, inhibitor",MDCK-II,"100 µM, 5 min",inhibition,26%
COc1ccc(-c2ocnc2C(=O)NCCCn2cncn2)cc1Cl,THLE,cell growth or viability,,,IC50,117 µM
C=C[C@H]1C[N@@]2CC[C@H]1C[C@@H]2[C@@H](O)c1ccnc2ccc(OC)cc12,SLC22A2,"transporter uptake, inhibitor",MDCK-II,"100 µM, 5 min",inhibition,78%
CC(C)(O)c1ccccc1-c1ccc2[nH]c(/C=C/c3ccc(C(F)(F)F)cc3)nc2c1,,,"male human, plasma","oral, 60 mg, single dose, fasted, healthy volunteers",half-life,3200 min
